Test results published in ChEMBL document CHEMBL4665798, “Novel Human Urate Transporter 1 Inhibitors as Hypouricemic Drug Candidates with Favorable Druggability” (J Med Chem, 2020).

Experiments:
[1] = MRT (0 to infinity) in male Kunming mouse at 2 mg/kg, po by LC-MS/MS analysis; assay type: ADME, organism-based; conditions: in vivo
Outline: (§1)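 Male Kunming mice, ten in total, split into five groups; single oral dose in PEG 400/normal saline (70/30, v/v). Blood taken from submandibular or saphenous vein into K2EDTA tubes at 0.25, 0.5, 1, 2, 4, 8, 24, 48, 72 h. Plasma spun at about 4 °C and kept at -70 °C. Acetonitrile precipitation with dexamethasone internal standard, then LC-MS/MS against plasma standard curves.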

[2] = MRT (0 to infinity) in Sprague-Dawley rat at 20 mg/kg, po by LC-MS analysis; assay type: ADME, organism-based; conditions: in vivo
[3] = Half-life in Sprague-Dawley rat at 20 mg/kg, po by LC-MS analysis; assay type: ADME, organism-based; conditions: in vivo
[4] = MRT (0 to infinity) in male Kunming mouse at 50 mg/kg, po by LC-MS/MS analysis; assay type: ADME, organism-based; conditions: in vivo; outline: as §1
Rattus norvegicus = organism: Rattus norvegicus; assay: Hypouricemic activity in rat model of xanthine/potassium oxonate-induced acute hyperuricemia assessed as decrease in serum uric acid level relative to control; assay type: functional; set-up: scale not given: the % may be the effect or the level left
[5] = MRT (0 to infinity) in male Kunming mouse at 500 mg/kg, po by LC-MS/MS analysis; assay type: ADME, organism-based; conditions: in vivo
Outline: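 Male Kunming mice given oral compound in PEG 400/normal saline (70/30, V/V). Blood from submandibular or saphenous vein into K2EDTA tubes at 0.25 to 72 h. Plasma spun at 3200g near 4 °C, kept -70 °C, precipitated with acetonitrile plus dexamethasone internal standard. Quantified by LC-MS/MS against spiked blank-plasma standard curves.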

[6] = AUC (0 to infinity) in male Kunming mouse at 2 mg/kg, po by LC-MS/MS analysis; assay type: ADME, organism-based; set-up: time infinity, route oral, dose 2 mg/kg; conditions: in vivo; outline: as §1
[7] = AUC (0 to t) in male Kunming mouse at 2 mg/kg, po by LC-MS/MS analysis; assay type: ADME, organism-based; set-up: dose 2 mg/kg; conditions: in vivo; outline: as §1
[8] = biological target: T1, Solute carrier family 2, facilitated glucose transporter member 9 (Homo sapiens, UniProt Q9NRM0); assay: Inhibition of GLUT9 (unknown origin)
T1 sequence (Q9NRM0 whole entry): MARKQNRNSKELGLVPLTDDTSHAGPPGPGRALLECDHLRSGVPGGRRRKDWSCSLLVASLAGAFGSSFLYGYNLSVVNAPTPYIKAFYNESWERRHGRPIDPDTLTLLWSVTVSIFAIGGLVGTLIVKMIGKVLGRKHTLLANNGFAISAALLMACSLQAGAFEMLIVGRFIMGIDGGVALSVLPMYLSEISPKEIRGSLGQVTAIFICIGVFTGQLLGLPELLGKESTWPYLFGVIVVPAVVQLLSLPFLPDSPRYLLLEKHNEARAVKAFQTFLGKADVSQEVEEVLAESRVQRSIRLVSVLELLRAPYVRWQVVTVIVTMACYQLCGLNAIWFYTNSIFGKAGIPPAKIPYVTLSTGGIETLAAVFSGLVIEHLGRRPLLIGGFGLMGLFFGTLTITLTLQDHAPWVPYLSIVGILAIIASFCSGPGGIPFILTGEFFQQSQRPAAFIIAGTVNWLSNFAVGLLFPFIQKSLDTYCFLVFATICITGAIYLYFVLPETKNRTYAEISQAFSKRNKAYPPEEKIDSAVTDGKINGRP

[9] = MRT (0 to infinity) in Sprague-Dawley rat at 10 mg/kg, po by LC-MS analysis; assay type: ADME, organism-based; conditions: in vivo
Outline: (§2)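 Male Sprague-Dawley rats, two groups, dosed iv or orally; compound in PEG 400/normal saline (70/30, V/V). Oral blood from sinus jugularis at 5 min to 24 h, plasma by centrifugation at 2200 g, stored -20 °C. Plasma with internal standard precipitated by methanol, quantified by LC-MS against spiked blank-plasma standard curves. Mean ± SD, n = 5.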

[10] = Cmax in Sprague-Dawley rat at 10 mg/kg, po by LC-MS analysis; assay type: ADME, organism-based; set-up: route oral, dose 10 mg/kg; conditions: in vivo; outline: as §2

SMILES | MRT inf [1] [h] | MRT inf [2] [h] | half-life [3] [h] | MRT inf [4] [h] | Activity (Rattus norvegicus) [%] | MRT inf [5] [h] | AUC(0-inf) [6] [ng·h/mL] | AUC(0-t) [7] [ng·h/mL] | IC50 [8] [µM] | MRT inf [9] [h] | Cmax [10] [ng/mL]
CC(Sc1nc2ncccc2n1-c1ccc(C2CC2)c2ccccc12)C(=O)O (racemic) | 6.44 | 5.3 | 3.4 | 6.16 | 83.96 | 15.7 | 13000 | 13000 |  |  | 
O=C(CSc1nnc(Br)n1-c1ccc(C2CC2)c2ccccc12)NS(=O)(=O)c1ccc(Br)cc1 |  |  |  |  |  |  |  |  | 31.7 | 5.6 | 3400
